Assay results taken from PubChem BioAssay.
Active and inactive are the calls of the source.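 Rule for the calls, unless noted: active = viability at or under a set limit in both replicates, limit being median viability minus 3 SD (cut at about 48% in these data, passing the limit was not always enough); inconclusive = at or under the limit in just one replicate; inactive = at or above the limit in both replicates.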

Tests used:
[1] = SK-BR-3 cell growth inhibitors, pilot screen, 24 h, human (AID 572;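 active = viability at or below 10% of carrier control in both of two separate runs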;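 note: compound exposure lasted between 18 and 24 h rather than exactly 24 h; 100% = carrier-treated control wells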); conditions: SK-BR-3 viability, CellTiter-Glo luminescence, at 10 µM, stronger effect = lower value
[2] = HUVEC growth inhibition – cell-based, human, primary screen (AID 575;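 active = viability at or below 30% in both replicate assays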;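 note: 100% = median of untreated cell wells with 0.1% DMSO on each plate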); conditions: HUVEC proliferation, CellTiter-Glo luminescence, 72 h; at 10 µM; stronger effect = lower value
Method in brief: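 System: primary human umbilical vein endothelial cells; Quantity: 1250 endothelial cells in each well; Buffer or medium: supplemented EBM, 2% fetal bovine serum; Doses: one dose, 10 µM final, 0.1% DMSO; Incubation: 72 h compound incubation; Technique: ATP-based CellTiter-Glo luminescent read; Evaluation: percent of median DMSO-control luminescence; Controls: vehicle and MePR control wells.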

[3] = growth inhibitors of H69AR lung tumor, primary screen, human, duplicate replicates (AID 580); conditions: H69AR lung tumor cells viability, ATP luminescence, 72 h; at 10 µM; stronger effect = lower value;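 note: 100% = mean luminescence of untreated wells and 0% = no signal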
[4] = reversal of MRP1-mediated doxorubicin resistance, pilot screen, H69AR cells, doxorubicin co-treatment (AID 601;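 active = viability loss from added drug above about 55%, and viability with drug at most 40%, in both replicates, limit read from the data, passing the limit was not always enough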); conditions: CellTiter-Glo, 72 h, at 10 µM; for differential viability (reversal): stronger effect = higher value
[5] = 384-well plate pilot, post-Golgi transport modulator project, inhibition of yeast transport mutant growth (AID 636; in the data active = inhibition above about 31%); conditions: absorbance 615 nm, about 18 h, stronger effect = higher value
[6] = growth suppression of yeast trafficking mutant, preliminary HTS, modulators of trafficking downstream of Golgi apparatus project, 1536-format plate, OD 615 nm (AID 637; in the data active = inhibition above about 30%); conditions: yeast transport mutant growth, absorbance 615 nm, 18 h; stronger effect = higher value
[7] = H69AR cells + 2 uM doxorubicin, measured here: viability with 2 uM doxorubicin, stronger effect = lower value
[8] = H69AR cells, compound alone cytotoxicity

Compound	viability [1]	viability [2]	viability [3]	differential viability (reversal) ([4]; H69AR cells + 2 uM doxorubicin)	viability [4, 7]	viability [4, 8]	inhibition [5]	inhibition [6]
CSc1ncc(Cl)c(C(=O)Nc2ccc(S(=O)(=O)N3CCOCC3)cc2)n1	85% (inactive)	97% (inactive)	101% (inactive)	9.55% (inactive)	91.8%	101%	-7.67% (inactive)	0.36% (inactive)
C=CCC1(O)C(=O)Nc2ccccc21 (stereo not drawn)	93% (inactive)	108% (inactive)	98.2% (inactive)	18.9% (inactive)	79.4%	98.2%	-5.2% (inactive)	1.82% (inactive)
COc1ccc2c(c1)C1(Nc3ccccc3-c3nc4ccccc4n31)C(=O)N2 (stereo not drawn)	88% (inactive)	57.2% (inactive)	82.3% (inactive)	-3.61% (inactive)	85.9%	82.3%	-8.49% (inactive)	4.19% (inactive)
Cc1cc(C)nc(N2CCC(C(=O)Nc3ccc(Oc4ccccc4)cc3)CC2)n1	67% (inactive)	105% (inactive)	88.9% (inactive)	0.65% (inactive)	88.2%	88.9%	-8.36% (inactive)	1.09% (inactive)
O=C(CN1C(=O)NC2(CCCCC2)C1=O)Nc1ccc(S(=O)(=O)N2CCOCC2)cc1	124% (inactive)	98.3% (inactive)	96.3% (inactive)	13.6% (inactive)	82.7%	96.3%	-3.38% (inactive)	3.77% (inactive)
Cn1c(=O)c2c(nc(SCC(=O)N3CCCc4ccccc43)n2C)n(C)c1=O	94% (inactive)	107% (inactive)	102% (inactive)	7.81% (inactive)	93.9%	102%	1.22% (inactive)	-2.73% (inactive)
Cc1cc(C)cc(NC(=O)CN(C)S(=O)(=O)c2cnc[nH]2)c1	113% (inactive)	104% (inactive)	100% (inactive)	8.86% (inactive)	91.3%	100%	-2.13% (inactive)	-6.36% (inactive)
CCCCNC(=O)OCCNC(=O)NC	98% (inactive)	95.9% (inactive)	98.1% (inactive)	7.46% (inactive)	90.7%	98.1%	-4.05% (inactive)	-5.45% (inactive)
Cc1nc2ccccc2c(=O)n1NC(=O)Nc1ccccc1	111% (inactive)	95.1% (inactive)	107% (inactive)	10.6% (inactive)	96%	107%	-1.2% (inactive)	-1.82% (inactive)
OC(CCN1CCCCC1)(c1ccccc1)c1ccccc1	95% (inactive)	92.7% (inactive)	84.1% (inactive)	0.38% (inactive)	83.7%	84.1%	-2.21% (inactive)	0% (inactive)
COc1ccccc1-n1c(=O)c2c3c(sc2n2c(SC(C)C)nnc12)CCC3	104% (inactive)	113% (inactive)	86.2% (inactive)	44.6% (inactive)	41.7%	86.2%	-0.14% (inactive)	1.77% (inactive)
CC(C)Sc1nc(N2CCCC2)c2c(c1C#N)CC(C)(C)OC2	90% (inactive)	71.2% (inactive)	80.2% (inactive)	42.7% (inactive)	37.5%	80.2%	-2.88% (inactive)	-4.84% (inactive)
CCOC(=O)N1CCC(NC(=O)Cc2ccc(-n3c(=O)[nH]c4ccccc4c3=O)cc2)CC1	103% (inactive)	97.6% (inactive)	96.4% (inactive)	7.9% (inactive)	88.5%	96.4%	-5.06% (inactive)	0% (inactive)
CC(C)CN(C(=O)c1ccc(=O)n(C)n1)c1nc2ccccc2s1	94% (inactive)	107% (inactive)	90.2% (inactive)	4.96% (inactive)	85.2%	90.2%	-1.08% (inactive)	1.09% (inactive)
CCSc1nc(O)c(C2OC(=O)c3c2ccc(OC)c3OC)c(=O)n1-c1ccccc1 (stereo not drawn)	129% (inactive)	94.5% (inactive)	96.5% (inactive)	11.4% (inactive)	85.1%	96.5%	-9.45% (inactive)	4.35% (inactive)
NS(=O)(=O)c1cc2c(cc1Cl)NCNS2(=O)=O	73% (inactive)	97.2% (inactive)	91.3% (inactive)	-5.11% (inactive)	96.4%	91.3%	0.65% (inactive)	1.17% (inactive)
O=C(O)Cc1ccc(-c2ccccc2)cc1	112% (inactive)	84.3% (inactive)	85.7% (inactive)	-0.76% (inactive)	86.4%	85.7%	-2.21% (inactive)	5.33% (inactive)
COc1ccc(CN(C(=O)CN2C(=O)COc3ccccc32)C2CCCC2)c(OC)c1	110% (inactive)	87.4% (inactive)	92.5% (inactive)	4.62% (inactive)	87.9%	92.5%	-4.52% (inactive)	-0.18% (inactive)

Compound	viability [1]	viability [2]	viability [3]	differential viability (reversal) ([4]; H69AR cells + 2 uM doxorubicin)	viability [4, 7]	viability [4, 8]	inhibition [5]	inhibition [6]
N#CC1=C(N)OC2=C(C(=O)CCC2)C1CCc1ccccc1 (stereo not drawn)	98% (inactive)	91.9% (inactive)	103% (inactive)	14.2% (inactive)	89.3%	103%	-6.08% (inactive)	1.64% (inactive)
Cc1onc(-c2ccccc2)c1C(=O)NCCN1CCOCC1	94% (inactive)	102% (inactive)	98% (inactive)	10.1% (inactive)	87.9%	98%	-4.93% (inactive)	-4% (inactive)
O=C(Nc1nonc1NC(=O)C1CCCCC1)C1CCCCC1	111% (inactive)	84.7% (inactive)	89.9% (inactive)	3.04% (inactive)	86.8%	89.9%	-10% (inactive)	1.94% (inactive)
Cc1c(C)n(C(=O)CN2CCN(c3ccccn3)CC2)c2ccccc12	102% (inactive)	81.2% (inactive)	81.7% (inactive)	-0.845% (inactive)	82.5%	81.7%	-5.2% (inactive)	-2.73% (inactive)
CCOC(=O)C1CCN(c2cc(C)nc3cc(-c4cccc(F)c4)nn23)CC1	86% (inactive)	105% (inactive)	90.4% (inactive)	7.95% (inactive)	82.4%	90.4%	-3.78% (inactive)	-6.91% (inactive)
Cc1csc(NC(=O)CCn2c(=O)oc3ccccc32)n1	91% (inactive)	98.8% (inactive)	94.4% (inactive)	9.97% (inactive)	84.5%	94.4%	-5.95% (inactive)	1.45% (inactive)
COc1ccc(-c2nnc(SCc3nnc(-c4ccc(Cl)cc4)o3)n2-c2ccccc2)cc1	73% (inactive)	55.6% (inactive)	84.3% (inactive)	4.27% (inactive)	80%	84.3%	-2.27% (inactive)	15.4% (inactive)
Cc1[nH]c(C(=O)N2CCCCC2)c(C)c1C(=O)NC1CCCCC1	88% (inactive)	92.4% (inactive)	103% (inactive)	18.4% (inactive)	84.4%	103%	1.43% (inactive)	0.66% (inactive)
Cc1nc(Sc2cccn2C)c(C(F)(F)F)c(=O)[nH]1	105% (inactive)	102% (inactive)	96.3% (inactive)	13.2% (inactive)	83.1%	96.3%	-6.58% (inactive)	2% (inactive)
COC(=O)c1ccc(C2C(C#N)=C(N)Oc3cc(C)n(C)c(=O)c32)cc1 (stereo not drawn)	104% (inactive)	95.5% (inactive)	97.8% (inactive)	2.3% (inactive)	95.4%	97.8%	-0.82% (inactive)	-3.23% (inactive)
CC(CN(C)Cc1ccccc1)OC(=O)c1ccc2c(c1)OCCO2 (stereo not drawn)	93% (inactive)	85.3% (inactive)	94.1% (inactive)	5.22% (inactive)	88.8%	94.1%	-7.67% (inactive)	1.29% (inactive)
Cc1sc2ncnc(Oc3ccc(-n4ccnc4)cc3)c2c1C	88% (inactive)	102% (inactive)	87.2% (inactive)	-15.1% (inactive)	102%	87.2%	-8.77% (inactive)	3.27% (inactive)
COc1cccc(/C=N/n2c(-c3ccco3)nc3ccccc3c2=O)c1	71% (inactive)	105% (inactive)	73.2% (inactive)	-12.3% (inactive)	85.4%	73.2%	-6.76% (inactive)	2.36% (inactive)
COC(=O)c1[nH]c2ccc(C)cc2c1NC(=O)CN1CCN(C(=O)c2ccccc2)CC1	130% (inactive)	94% (inactive)	78.4% (inactive)	33.4% (inactive)	44.9%	78.4%	-4.67% (inactive)	-0.36% (inactive)
COc1ccc(-c2nnnn2C)cc1S(=O)(=O)NCc1ccccc1	93.5% (inactive)	117% (inactive)	95.7% (inactive)	4.64% (inactive)	91.1%	95.7%	-0.26% (inactive)	-2.17% (inactive)
Cc1nnc(SCc2cccc(Oc3ccccc3)c2)n1N	74% (inactive)	89.3% (inactive)	99.6% (inactive)	5.25% (inactive)	94.4%	99.6%	-5.89% (inactive)	6.18% (inactive)
Cc1nc2nc(-c3cccnc3)nn2c(C)c1Cl	109% (inactive)	87.4% (inactive)	102% (inactive)	12.9% (inactive)	89.2%	102%	-3.78% (inactive)	-3.27% (inactive)
Cc1oncc1C(=O)Nc1ccc(C(F)(F)F)cc1	87% (inactive)	69.8% (inactive)	97.2% (inactive)	9.38% (inactive)	87.8%	97.2%	-1.69% (inactive)	-0.83% (inactive)
